# From ChEMBL document CHEMBL1131072, “Synthesis, physicochemical properties, and evaluation of N-substituted-2-alkyl-3-hydroxy-4(1H)-pyridinones” (J Med Chem, 1998)
# Test system: not listed separately
# Assay: Compound was tested for equilibrium constants (pKa1) potentiometrically
# Assay type: physicochemical
# Conditions: read-out: pKa1
# Procedure, shortened: (§1)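 Potentiometric titration in 0.1 M KCl (25 mL), acidified with 0.2 M HCl and titrated with 0.2 M KOH in 0.01-mL increments. Run at 25 ± 0.5 °C under argon, with the electrode zero set by a blank titration (Gran's plot). Data were fitted with TITRFIT; pKa accuracy ±0.02 pH unit.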
row,pKa,SMILES
1,3.21,CCc1c(O)c(=O)ccn1CCCC(=O)O
2,3.12,CCc1c(O)c(=O)ccn1CCC(=O)O
3,3.31,CCc1c(O)c(=O)ccn1CCO

# Continued, compound first:
row,SMILES,pKa
1,Cc1c(O)c(=O)ccn1CCC(=O)O,3.1
2,Cc1c(O)c(=O)ccn1CCO,3.44

# Test system: not listed separately
# Assay: Compound was tested for equilibrium constants (pKa1) spectrophotometrically.
# Assay type: physicochemical
# Conditions: read-out: pKa1
# Procedure, shortened: (§2)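 The UV/vis spectrum was recorded alongside each potentiometric titration step: 0.1 M KCl, HCl-acidified, titrated with 0.2 M KOH at 25 ± 0.5 °C under argon. Spectral data were fitted with TITRFIT (modified NONLIN) to give pKa, accurate to ±0.02 pH unit.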
row,pKa,SMILES
1,3.42,CCc1c(O)c(=O)ccn1CCCC(=O)O
2,3.22,CCc1c(O)c(=O)ccn1CCC(=O)O
3,3.34,CCc1c(O)c(=O)ccn1CCO

# The remaining lines, values behind:
row,SMILES,pKa
1,Cc1c(O)c(=O)ccn1CCC(=O)O,3.19
2,Cc1c(O)c(=O)ccn1CCO,3.43

# Test system: not listed separately
# Assay: Compound was determined for their affinity constants(log K3) with Fe(III) complex.
# Assay type: ADME
# Conditions: not given
# Procedure, shortened: (§3)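 Stepwise constants K1, K2 and K3 came from simultaneous spectrophotometric/potentiometric pH titrations of ligand with iron(III). Parameters were obtained by global optimization over titrations at several ligand and iron(III) concentrations, using the Fe3+/L− stepwise model (FeL2+, FeL2+, FeL3).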
row,Log K3,SMILES
1,7.9,CCc1c(O)c(=O)ccn1CCC(=O)O
2,9.4,CCc1c(O)c(=O)ccn1CCO

row,SMILES,Log K3
1,Cc1c(O)c(=O)ccn1C [DEFERIPRONE],9.8

# Test system: not listed separately
# Assay: Compound was determined for their affinity constants(log K1) with Fe(III) complex.
# Assay type: ADME
# Conditions: not given
# Procedure, shortened: (§4)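 Stepwise Fe(III) stability constants (K1, K2, K3) came from simultaneous spectrophotometric/potentiometric pH titrations of ligand with iron(III) at several ligand and Fe(III) concentrations. Parameters were fitted by global optimization, and spectra were followed across pH.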
row,Log K1,SMILES
1,16.6,CCc1c(O)c(=O)ccn1CCC(=O)O
2,15.7,CCc1c(O)c(=O)ccn1CCO

row,SMILES,Log K1
1,Cc1c(O)c(=O)ccn1C [DEFERIPRONE],14.9

# Test system: not listed separately
# Assay: Compound was determined for their affinity constants(log K2) with Fe(III) complex
# Assay type: ADME
# Conditions: not given
# Procedure, shortened: as §4
row,SMILES,Log K2
1,Cc1c(O)c(=O)ccn1C [DEFERIPRONE],12.2

# Test system: not listed separately
# Assay: Compound was determined for their affinity constants(log K2) with Fe(III) complex.
# Assay type: ADME
# Conditions: not given
# Procedure, shortened: as §3
row,Log K2,SMILES
1,11.4,CCc1c(O)c(=O)ccn1CCC(=O)O
2,11.6,CCc1c(O)c(=O)ccn1CCO

# Test system: not listed separately
# Assay: Compound was determined for their EDTA competition value(log beta3) of affinity constants.
# Assay type: ADME
# Conditions: not given
# Procedure, shortened: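 Spectrophotometric competition against EDTA on an automated titration system. The iron(III) complex was prepared at 5:1 ligand:Fe molar ratio in 0.1 M MOPS, pH 7.4, then titrated with EDTA. Spectral data were fitted in COMPT1 to give log β3, accurate to ±0.02 log unit.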
row,Log beta3,SMILES
1,37,CCc1c(O)c(=O)ccn1CCC(=O)O
2,36.8,CCc1c(O)c(=O)ccn1CCO

# Test system: not listed separately
# Assay: Partition coefficient (logD7.4)
# Assay type: physicochemical
# Conditions: octanol/water, pH 7.4
# Procedure, shortened: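 Shake-flask used a 100:1 or 1:100 phase ratio, 1 h stirring, centrifugation, and aqueous absorbance, repeated at least four times. Fe complexes were made at 10:1 ligand:Fe (10^-3/10^-4 M) and read at 460 nm. Reported as mean ± SD.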
row,logD,SMILES
1,-0.21,CCc1c(O)c(=O)ccn1C
2,-1.38,CCc1c(O)c(=O)ccn1CCCC(=O)O
3,0.72,CCOCCCn1ccc(=O)c(O)c1CC
4,0.23,CCc1c(O)c(=O)ccn1CC
5,-0.28,CCc1c(O)c(=O)ccn1CCCCO
6,0.47,C=CCn1ccc(=O)c(O)c1CC
7,-0.31,CCn1ccc(=O)c(O)c1C
8,-1.6,CCc1c(O)c(=O)ccn1CCC(=O)O
9,-0.66,CCc1c(O)c(=O)ccn1CCO
10,0.03,C=CCn1ccc(=O)c(O)c1C

# More lines, now with the values behind:
row,SMILES,logD
1,CCc1c(O)c(=O)ccn1C(C)C,0.73
2,CCOC(=O)CCn1ccc(=O)c(O)c1C,-0.24
4,Cc1c(O)c(=O)ccn1CCC(=O)NC(C)C,-0.47
5,Cc1c(O)c(=O)ccn1CCCCO,-0.75
6,Cc1c(O)c(=O)ccn1CCC(=O)N(C)C,-1
7,CCCNC(=O)CCn1ccc(=O)c(O)c1C,-0.4
8,CCCCCn1ccc(=O)c(O)c1C,1.24
9,Cc1c(O)c(=O)ccn1CCN,-1.55
10,COC(Cn1ccc(=O)c(O)c1C)OC,-0.46
11,Cc1c(O)c(=O)ccn1C [DEFERIPRONE],-0.77
12,Cc1c(O)c(=O)ccn1CCC(=O)O,-2.92
13,Cc1c(O)c(=O)ccn1CCO,-1.1

# Test system: not listed separately
# Assay: Compound was tested for equilibrium constants (pKa3) of the (carboxyalkyl) pyridinone corresponds to the […] function potentiometrically
# Assay type: physicochemical
# Conditions: read-out: pKa3
# Procedure, shortened: as §1
row,pKa,SMILES
1,9.89,CCc1c(O)c(=O)ccn1CCCC(=O)O
2,9.89,CCc1c(O)c(=O)ccn1CCC(=O)O
3,9.49,Cc1c(O)c(=O)ccn1CCC(=O)O

# Test system: not listed separately
# Assay: Compound was tested for equilibrium constants (pKa3) of the (carboxyalkyl) pyridinone corresponds to the […] function spectrophotometrically..
# Assay type: physicochemical
# Conditions: read-out: pKa3
# Procedure, shortened: as §2
row,pKa,SMILES
1,9.99,CCc1c(O)c(=O)ccn1CCCC(=O)O
2,9.91,CCc1c(O)c(=O)ccn1CCC(=O)O
3,9.51,Cc1c(O)c(=O)ccn1CCC(=O)O

# Test system: Rattus norvegicus
# Assay: The amount iron excretion in the bile duct-cannulated rats when iron chelator administered orally at dose 100 mg/kg
# Assay type: functional
# Conditions: route oral
# Procedure, shortened: (§5)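 Male Fischer rats (200–240 g), non-iron-overloaded and bile duct-cannulated, were kept in metabolic cages. Control bile and urine were collected for 3 h, then compound was given (subcutaneously or by gavage). Bile was collected at 3-h intervals over 24 h, with urine pooled over 24 h. Buprenorphine was given for analgesia. Iron was read by bathophenanthroline colorimetry (535 nm) after acid digestion (65 °C, 4 h) against iron standards.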
row,SMILES,Iron excretion
1,Cc1c(O)c(=O)ccn1C [DEFERIPRONE],351 µg/kg

# Test system: Rattus norvegicus
# Assay: The amount iron excretion in the bile duct-cannulated rats when iron chelator administered orally at dose 122 mg/kg
# Assay type: functional
# Conditions: route oral
# Procedure, shortened: (§6)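 Non-iron-overloaded male Fischer rats (200–240 g) with bile-duct cannulas in metabolic cages. Control bile/urine was collected for 3 h; chelator was then given subcutaneously or by gavage. Bile was collected in 3-h fractions over 24 h, plus 24-h urine. Iron was measured by bathophenanthroline colorimetry (TCA/HCl, 65 °C 4 h, A535) against iron standards after blank subtraction.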
row,SMILES,Iron excretion
1,Cc1c(O)c(=O)ccn1CCO,272 µg/kg

# Test system: Rattus norvegicus
# Assay: The amount iron excretion in the bile duct-cannulated rats when iron chelator administered orally at dose 132 mg/kg
# Assay type: functional
# Conditions: route oral
# Procedure, shortened: as §6
row,SMILES,Iron excretion
1,Cc1c(O)c(=O)ccn1CCCO,414 µg/kg
2,CCc1c(O)c(=O)ccn1CCO,819 µg/kg

# Test system: Rattus norvegicus
# Assay: The amount iron excretion in the bile duct-cannulated rats when iron chelator administered subcutaneously at dose 100 mg/kg
# Assay type: functional
# Conditions: route subcutaneous
# Procedure, shortened: as §5
row,SMILES,Iron excretion
1,Cc1c(O)c(=O)ccn1C [DEFERIPRONE],292 µg/kg

# Test system: Rattus norvegicus
# Assay: The amount iron excretion in the bile duct-cannulated rats when iron chelator administered subcutaneously at dose 122 mg/kg
# Assay type: functional
# Conditions: route subcutaneous
# Procedure, shortened: as §6
row,SMILES,Iron excretion
1,Cc1c(O)c(=O)ccn1CCO,353 µg/kg

# Test system: Rattus norvegicus
# Assay: The amount iron excretion in the bile duct-cannulated rats when iron chelator administered subcutaneously at dose 132 mg/kg
# Assay type: functional
# Conditions: route subcutaneous
# Procedure, shortened: as §6
row,SMILES,Iron excretion
1,Cc1c(O)c(=O)ccn1CCCO,383 µg/kg
2,CCc1c(O)c(=O)ccn1CCO,698 µg/kg

# Test system: not listed separately
# Assay: Potentiometric values of pKa2 and pKa3
# Conditions: not given
row,pKa,SMILES
1,9.89,CCc1c(O)c(=O)ccn1CCCC(=O)O
2,9.89,CCc1c(O)c(=O)ccn1CCC(=O)O
3,9.77,CCc1c(O)c(=O)ccn1CCO

# Second part, the compound before the results:
row,SMILES,pKa
1,Cc1c(O)c(=O)ccn1CCC(=O)O,9.49
2,Cc1c(O)c(=O)ccn1CCO,9.65

# Test system: not listed separately
# Assay: Spectrophotometric values of pKa2 and pKa3
# Conditions: not given
row,pKa,SMILES
1,9.99,CCc1c(O)c(=O)ccn1CCCC(=O)O
2,9.91,CCc1c(O)c(=O)ccn1CCC(=O)O
3,9.75,CCc1c(O)c(=O)ccn1CCO

# Second part, the compound before the results:
row,SMILES,pKa
1,Cc1c(O)c(=O)ccn1C [DEFERIPRONE],9.64
2,Cc1c(O)c(=O)ccn1CCC(=O)O,9.51
3,Cc1c(O)c(=O)ccn1CCO,9.72

# Test system: not listed separately
# Assay: Compound was tested for equilibrium constants (pKa2) of the (hydroxyalkyl)pyridinone corresponds to the 3-hydroxy function potentiometrically
# Conditions: not given
row,pKa,SMILES
1,9.77,CCc1c(O)c(=O)ccn1CCO
2,9.65,Cc1c(O)c(=O)ccn1CCO

# Test system: not listed separately
# Assay: Compound was tested for equilibrium constants (pKa2) of the (hydroxyalkyl)pyridinone corresponds to the 3-hydroxy function spectrophotometrically..
# Conditions: not given
row,pKa,SMILES
1,9.75,CCc1c(O)c(=O)ccn1CCO
2,9.72,Cc1c(O)c(=O)ccn1CCO
